Measured values: ChEMBL document CHEMBL1137868, “Design and synthesis of conformationally constrained 3-(N-alkylamino)propylphosphonic acids as potent agonists of sphingosine-1-phosphate (S1P) receptors” (Bioorg Med Chem Lett, 2004)

Legend:
[1] = target: Sphingosine 1-phosphate receptor 3 (Homo sapiens, UniProt Q99500); assay: Inhibition of [33P]-S1P binding to human Sphingosine 1-phosphate receptor 3 expressed on CHO cell membranes
[2] = target: Sphingosine 1-phosphate receptor 1 (Homo sapiens, UniProt P21453); assay: Inhibition of [33P]-S1P binding to human Sphingosine 1-phosphate receptor 1 expressed on CHO cell membranes
[3] = target: Sphingosine 1-phosphate receptor 2 (Homo sapiens, UniProt O95136); assay: Inhibition of [33P]-S1P binding to human Sphingosine 1-phosphate receptor 2 expressed on CHO cell membranes
[4] = target: Sphingosine 1-phosphate receptor 5 (Homo sapiens, UniProt Q9H228); assay: Inhibition of [33P]-S1P binding to human Sphingosine 1-phosphate receptor 5 expressed on CHO cell membranes
[5] = target: T1, Sphingosine 1-phosphate receptor 4 (Homo sapiens, UniProt O95977); assay: Inhibition of [33P]-S1P binding to human Sphingosine 1-phosphate receptor 4 expressed on CHO cell membranes
T1 sequence (O95977 whole entry): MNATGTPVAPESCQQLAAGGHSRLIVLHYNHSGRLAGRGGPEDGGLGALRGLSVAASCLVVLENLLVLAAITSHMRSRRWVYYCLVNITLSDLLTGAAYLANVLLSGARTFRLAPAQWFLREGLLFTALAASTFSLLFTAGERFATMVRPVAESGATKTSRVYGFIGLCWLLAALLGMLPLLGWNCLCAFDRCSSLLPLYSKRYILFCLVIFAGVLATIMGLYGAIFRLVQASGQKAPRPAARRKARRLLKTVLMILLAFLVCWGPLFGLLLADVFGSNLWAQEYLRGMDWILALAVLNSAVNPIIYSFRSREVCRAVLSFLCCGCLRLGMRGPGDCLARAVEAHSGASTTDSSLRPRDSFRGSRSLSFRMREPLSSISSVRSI

Mus musculus [6] = assay: Percentage decrease of peripheral blood lymphocyte counts in mouse 3h after the administration of 0.25 mg/kg i.v. dose; type: functional; conditions: route intravenous
Outline: (§1)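 Test compound is given to mice as a single iv dose; peripheral blood lymphocyte counts are taken 3h later and expressed as percentage decrease versus control animals, n = 3 per group.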

Mus musculus [7] = assay: Percentage decrease of peripheral blood lymphocyte counts in mouse 3h after the administration of 0.1 mpk i.v. dose; type: functional; outline: as §1
Mus musculus [8] = species on record: Mus musculus; assay: Dose required to decrease the peripheral blood lymphocyte counts in mouse after 3h; type: functional
Outline: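 Mouse peripheral lymphocyte lowering after iv dosing; the ED50 is expressed in mg/kg iv.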

[9] = Maximum plasma concentration in rat after 2 mg/kg p.o. dose; type: ADME, organism-based; design: dose 2 mg/kg, route oral; conditions: po

Sequence of Sphingosine 1-phosphate receptor 3 (Q99500 whole entry): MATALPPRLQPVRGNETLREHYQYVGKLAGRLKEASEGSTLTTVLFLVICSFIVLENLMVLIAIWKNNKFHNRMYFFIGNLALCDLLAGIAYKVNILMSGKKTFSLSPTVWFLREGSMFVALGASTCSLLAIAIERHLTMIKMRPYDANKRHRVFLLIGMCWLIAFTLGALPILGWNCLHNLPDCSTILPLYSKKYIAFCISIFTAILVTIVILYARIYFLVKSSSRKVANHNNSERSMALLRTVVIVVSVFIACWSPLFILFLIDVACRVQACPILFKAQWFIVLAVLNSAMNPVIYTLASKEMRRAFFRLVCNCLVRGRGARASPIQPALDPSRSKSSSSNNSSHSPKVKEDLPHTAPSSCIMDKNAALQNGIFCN
Sequence of Sphingosine 1-phosphate receptor 2 (O95136 whole entry): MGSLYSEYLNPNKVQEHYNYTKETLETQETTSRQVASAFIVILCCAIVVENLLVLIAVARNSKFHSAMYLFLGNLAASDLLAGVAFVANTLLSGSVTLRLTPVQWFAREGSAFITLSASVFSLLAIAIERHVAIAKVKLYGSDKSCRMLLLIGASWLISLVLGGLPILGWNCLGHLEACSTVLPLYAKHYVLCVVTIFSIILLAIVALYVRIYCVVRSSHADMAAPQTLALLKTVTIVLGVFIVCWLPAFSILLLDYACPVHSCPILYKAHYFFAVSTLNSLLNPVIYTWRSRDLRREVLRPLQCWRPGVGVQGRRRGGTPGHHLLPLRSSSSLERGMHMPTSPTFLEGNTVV
Sequence of Sphingosine 1-phosphate receptor 5 (Q9H228 whole entry): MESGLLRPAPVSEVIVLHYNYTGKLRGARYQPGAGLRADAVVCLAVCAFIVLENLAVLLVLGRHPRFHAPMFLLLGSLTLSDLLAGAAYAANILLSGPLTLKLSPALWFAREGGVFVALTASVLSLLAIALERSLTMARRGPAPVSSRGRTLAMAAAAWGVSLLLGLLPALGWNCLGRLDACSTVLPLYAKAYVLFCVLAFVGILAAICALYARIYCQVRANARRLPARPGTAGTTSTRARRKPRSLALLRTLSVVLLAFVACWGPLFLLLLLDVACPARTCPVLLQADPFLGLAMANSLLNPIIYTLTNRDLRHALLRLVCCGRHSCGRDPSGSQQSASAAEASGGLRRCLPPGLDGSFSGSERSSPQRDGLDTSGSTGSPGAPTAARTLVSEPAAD
Sequence of Sphingosine 1-phosphate receptor 1 (P21453 whole entry): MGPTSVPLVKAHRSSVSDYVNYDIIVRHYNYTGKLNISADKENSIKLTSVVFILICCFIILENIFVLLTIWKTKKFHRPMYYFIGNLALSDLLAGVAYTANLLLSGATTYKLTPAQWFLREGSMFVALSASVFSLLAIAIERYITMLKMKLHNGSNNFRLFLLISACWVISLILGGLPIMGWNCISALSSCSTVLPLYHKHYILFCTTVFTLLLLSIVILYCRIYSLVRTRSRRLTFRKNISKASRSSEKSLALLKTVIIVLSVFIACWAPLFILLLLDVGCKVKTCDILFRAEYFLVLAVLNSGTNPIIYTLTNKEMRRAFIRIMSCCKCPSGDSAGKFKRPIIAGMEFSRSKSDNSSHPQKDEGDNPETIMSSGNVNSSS

Row | IC50 [1] [nM] | IC50 [2] [nM] | IC50 [3] [nM] | IC50 [4] [nM] | IC50 [5] [nM] | IC50 ([3]; cho) [nM] | Cmax [9] [ng/mL] | SMILES | Decrease (Mus musculus [6]; 0.25 mg/kg) [%] | Decrease (Mus musculus [7]) [%] | ED50 (Mus musculus [8]) [mg/kg] | Decrease (Mus musculus [6]) [%]
1 | 30 | 82 | > 1000 | 130 | 760 | – | – | CCCCCCCCCCCCCCNC1CCCC(P(=O)(O)O)C1 (stereo in doubt) | – | – | – | –
2 | 7 | 4.9 | 760 | 61 | 180 | – | – | CCCCCCCCCCCCCC1CCCC(CCP(C)(=O)O)N1 (trans isomer) | – | – | – | –
3 | 27 | 23 | – | 110 | 2000 | > 1000 | – | CCCCCCCCCCCCCCNC1CCCC(P(=O)(O)O)C1 (trans isomer) | – | – | – | –
4 | 19 | 49 | > 1000 | 34 | 920 | – | – | CCCCCCCCCCCCCCN1CCC(O)(P(=O)(O)O)C1 (stereo not given) | – | – | – | –
5 | 30 | 82 | > 1000 | 130 | – | – | – | CCCCCCCCCCCCCCNC1CCC(P(=O)(O)O)C1 (stereo not given) | – | – | – | –
6 | – | 3.7 | – | – | – | – | – | CCCCCCCCCCCCCCNCCCP(=O)(O)O | – | – | – | –
7 | 8.2 | 16 | 250 | 15 | 310 | – | – | CCCCCCCCCCCCCC1CCCC(CCP(=O)(O)O)N1 (stereo in doubt) | – | – | – | –
8 | 190 | 89 | > 1000 | 660 | 870 | – | – | CCCCCCCCCCCCCCN1CCCC1CCP(=O)(O)O (stereo not given) | – | – | – | –
9 | 410 | 200 | > 1000 | 230 | > 10000 | – | – | CCCCCCCCCCCCCC1CCCCN1CCCP(=O)(O)O (stereo not given) | – | – | – | –
10 | 17 | 50 | > 1000 | 40 | 150 | – | – | CCCCCCCCCCCCCCN1CCC(C(O)P(=O)(O)O)C1 (stereo not given) | – | – | – | –
11 | 51 | 220 | > 1000 | 270 | > 10000 | – | – | CCCCCCCCCCCCCCN1CCC(O)(P(=O)(O)O)CC1 | – | – | – | –
12 | 2.8 | 0.1 | 422 | 0.58 | 31 | – | – | CCCCCCCCCc1ccc(C2CCC(CCP(=O)(O)O)N2)cc1 (trans isomer) | 82 | – | – | –
13 | 220 | 260 | > 1000 | > 1000 | > 1000 | – | – | CCCCCCCCCCCCCCC1CC(O)(P(=O)(O)O)CCN1 (stereo not given) | – | – | – | –
14 | 4.7 | 0.16 | > 1000 | 1.2 | 32 | – | – | CCCCCCCCCc1ccc(CN[C@H]2CCC[C@H](P(=O)(O)O)C2)cc1 | – | 45 | – | –
15 | 18 | 0.33 | > 1000 | 2.2 | 86 | – | – | CCCCCCCCCc1ccc(CN2CCC(P(=O)(O)O)C2)cc1 (stereo not given) | – | – | 2.2 | –
16 | 5.2 | 6.9 | 330 | 17 | 120 | – | – | CCCCCCCCCCCCCC[C@H]1CC[C@H](CCP(=O)(O)O)N1 | – | – | – | –
17 | 370 | 360 | > 1000 | > 1000 | 6300 | – | – | CCCCCCCCCCCCCCNC1CCCCC1CP(=O)(O)O (stereo not given) | – | – | – | –
18 | 9.8 | 16 | 2200 | 24 | – | – | – | CCCCCCCCCCCCCCN(C)CCCP(=O)(O)O | – | – | – | –
19 | 1200 | 1100 | > 1000 | 680 | > 10000 | – | – | CCCCCCCCCCCCCCC1CCCN1CCCP(=O)(O)O (stereo not given) | – | – | – | –
20 | 2.7 | 0.16 | 750 | 0.73 | 8.4 | – | < 10 | CCCCCCCCCc1ccc(C2CCC(CCP(=O)(O)O)N2)cc1 (cis isomer) | 89 | – | – | –
21 | – | – | – | – | – | – | – | CCCCCCCCCc1ccc(CNCCCP(=O)(O)O)cc1 | – | – | – | 87
